Data on one molecule can be found in ChEMBL document CHEMBL1154975, “Selective inducible microsomal prostaglandin E(2) synthase-1 (mPGES-1) inhibitors derived from an oxicam template” (Bioorg Med Chem Lett, 2010).

For series [1], the target named is T1, Prostaglandin E synthase (Homo sapiens, UniProt O14684).
T1 sequence (O14684 whole entry): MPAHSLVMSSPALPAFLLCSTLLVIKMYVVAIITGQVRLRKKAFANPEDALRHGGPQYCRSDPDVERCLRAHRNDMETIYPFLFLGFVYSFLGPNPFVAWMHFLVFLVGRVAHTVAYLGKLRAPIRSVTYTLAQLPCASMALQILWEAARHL
Put plainly: Inhibition of human mPGES1 assessed as PGE2 level after 41 sec by ELISA. The gist of the method:
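Enzyme in 100 mM potassium phosphate pH 6.2 with 2.5 mM glutathione, compound added in DMSO. Reaction started with PGH2 (final 2 µM), stopped with 2.5 mM FeCl2, diluted 120-fold into ELISA buffer. PGE2 by ELISA against a standard curve. % control set between reference-inhibited and enzyme-only controls; IC50 by 4-parameter log fit of duplicate data.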
(An ELISA detects its analyte on a solid surface through an enzyme-linked reagent.)

Series [2] concerns the target T1, Prostaglandin E synthase. The series can be described thus: Inhibition of human mPGES1 in IL1-beta treated human FF cells assessed as blockade of PGH2 to PGE2 conversion after 50 mins by ELISA. Type of series: cell-based. The gist of the method: (§1)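 Human fetal fibroblasts in DMEM/15% FBS at 37 °C, 5% CO2; after 20–24 h, stimulated 20–24 h with 1 ng/mL IL-1β, washed, compound 50 min in serum-free DMEM, then 10 µM arachidonic acid 10 min. PGE2 by ELISA. For PGF2α, SnCl2 added after compound for 10 min before arachidonic acid. IC50 from duplicate data.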

In series [3] the target is T2, Prostaglandin G/H synthase 2 (Homo sapiens, UniProt P35354).
T2 sequence (P35354 whole entry): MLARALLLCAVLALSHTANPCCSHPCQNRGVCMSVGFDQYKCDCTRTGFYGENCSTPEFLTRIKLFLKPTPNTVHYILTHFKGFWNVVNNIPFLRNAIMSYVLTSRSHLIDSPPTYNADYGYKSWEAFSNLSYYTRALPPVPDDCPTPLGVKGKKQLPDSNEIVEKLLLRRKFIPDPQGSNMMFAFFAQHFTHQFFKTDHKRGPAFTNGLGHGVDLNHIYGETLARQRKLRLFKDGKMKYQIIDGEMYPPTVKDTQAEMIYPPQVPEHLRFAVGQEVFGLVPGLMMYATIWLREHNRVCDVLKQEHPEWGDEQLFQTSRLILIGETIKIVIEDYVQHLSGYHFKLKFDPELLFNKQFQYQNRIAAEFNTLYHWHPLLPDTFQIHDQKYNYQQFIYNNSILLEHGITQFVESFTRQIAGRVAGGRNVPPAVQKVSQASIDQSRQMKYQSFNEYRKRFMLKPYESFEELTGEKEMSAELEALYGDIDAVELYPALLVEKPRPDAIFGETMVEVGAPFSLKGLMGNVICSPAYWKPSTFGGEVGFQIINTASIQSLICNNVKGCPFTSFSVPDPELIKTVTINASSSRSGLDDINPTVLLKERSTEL
Put plainly: Inhibition of human COX2 in IL1-beta treated human FF cells assessed as blockade of SnCl2-mediated PGH2 to PGF2alpha conversion after 50 mins by ELISA. Type of series: cell-based. The gist of the method:
as §1

Series [4] concerns the target Prostaglandin G/H synthase 1 (Homo sapiens, UniProt P23219). The series can be described thus: Inhibition of human recombinant COX1.
The target in series [5] is T2, Prostaglandin G/H synthase 2. Put plainly: Inhibition of human recombinant COX2.
The nature of series [6]: Aqueous solubility assessed as nitrogen content after 24 hrs. Type of series: physicochemical. The method, boiled down:
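Test compound from 30 mM DMSO stock diluted into 50 mM sodium phosphate buffer at the indicated pH (final 2% DMSO). Shaken 24 h at room temperature (23–25 °C), vacuum filtered. Filtrate nitrogen measured by chemiluminescent nitrogen detection; concentration derived from nitrogen count in molecular formula, reported in µg/mL and µM.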

For series [7], the target named is T1, Prostaglandin E synthase. Put plainly: Inhibition of human mPGES1 in IL-1-beta-stimulated human RASF cells assessed as blockade of PGH2 to PGE2 conversion after 50 mins by ELISA. Type of series: cell-based. The gist of the method: (§2)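 RA synovial fibroblasts cultured 3 days in DMEM/10% FBS, then 24 h with 1 ng/mL IL-1β in DMEM/1% FBS. Washed; compound (1% Me2SO final) 50 min, then 10 µM arachidonic acid 10 min at 37 °C. For PGF2α, 2 mg/mL SnCl2 added 40 min after compound. Prostanoids in conditioned media by ELISA.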

Series [8] concerns the target T3, Prostacyclin synthase (Homo sapiens, UniProt Q16647).
T3 sequence (Q16647 whole entry): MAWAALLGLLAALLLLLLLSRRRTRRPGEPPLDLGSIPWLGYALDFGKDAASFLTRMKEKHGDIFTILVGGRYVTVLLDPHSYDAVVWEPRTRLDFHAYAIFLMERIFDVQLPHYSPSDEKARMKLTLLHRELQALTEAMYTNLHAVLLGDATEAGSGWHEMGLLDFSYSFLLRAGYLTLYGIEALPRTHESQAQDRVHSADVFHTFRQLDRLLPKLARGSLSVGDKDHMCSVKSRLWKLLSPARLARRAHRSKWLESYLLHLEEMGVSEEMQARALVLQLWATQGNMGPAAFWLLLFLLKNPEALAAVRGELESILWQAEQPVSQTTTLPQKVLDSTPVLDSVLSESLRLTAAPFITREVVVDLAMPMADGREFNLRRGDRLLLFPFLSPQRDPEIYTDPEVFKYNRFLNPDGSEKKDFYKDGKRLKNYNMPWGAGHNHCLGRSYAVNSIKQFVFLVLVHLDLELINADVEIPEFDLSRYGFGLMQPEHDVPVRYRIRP
The series can be described thus: Inhibition of human prostacyclin synthase in IL-1-beta-stimulated human RASF cells assessed as PGF1alpha levels after 50 mins by ELISA. Type of series: cell-based. The gist of the method: as §2

The target of series [9] is T2, Prostaglandin G/H synthase 2. Put plainly: Inhibition of human COX2 in IL-1-beta-stimulated human RASF cells assessed as PGF2alpha levels after 50 mins by ELISA. In kind it is cell-based. The method, boiled down:
as §2

Series [10] has as its target T4, Thromboxane-A synthase (Homo sapiens, UniProt P24557).
T4 sequence (P24557 whole entry): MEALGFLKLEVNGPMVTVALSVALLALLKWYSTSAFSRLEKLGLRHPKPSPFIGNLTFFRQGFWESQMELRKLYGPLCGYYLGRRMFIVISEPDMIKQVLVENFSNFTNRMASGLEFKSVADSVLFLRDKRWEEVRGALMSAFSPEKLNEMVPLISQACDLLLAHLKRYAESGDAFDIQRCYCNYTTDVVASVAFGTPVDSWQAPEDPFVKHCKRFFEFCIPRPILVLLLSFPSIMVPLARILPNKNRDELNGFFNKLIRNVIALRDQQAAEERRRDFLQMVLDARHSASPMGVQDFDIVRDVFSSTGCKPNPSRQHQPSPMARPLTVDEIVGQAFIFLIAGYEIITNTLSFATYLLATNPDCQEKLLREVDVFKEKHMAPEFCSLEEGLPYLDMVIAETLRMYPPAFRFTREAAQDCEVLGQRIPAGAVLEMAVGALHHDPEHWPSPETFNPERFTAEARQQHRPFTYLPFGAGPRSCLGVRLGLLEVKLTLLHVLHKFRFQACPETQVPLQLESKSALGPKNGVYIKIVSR
Put plainly: Inhibition of human thromboxane A synthase in IL-1-beta-stimulated human RASF cells assessed as TXB2 levels after 50 mins by ELISA. Type of series: cell-based.

For series [11], the target named is T1, Prostaglandin E synthase. The series can be described thus: Inhibition of human mPGES1 in […] assessed as PGE2 level after 24 hrs by ELISA. Type of series: tissue-based, Blood. The note with it: in the assay text read “by ELISA” for “after 24 hrs by ELISA”. The gist of the method:
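Heparinized healthy-donor human whole blood (100 µL/well) mixed with 10⁵ 1483 head-and-neck carcinoma cells, compound 15 min at 37 °C, then 30 µM arachidonic acid 10 min. Centrifuged 930 g 10 min; plasma PGE2 by ELISA.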

The term IC50 denotes the concentration at which inhibition is half-maximal. What is called solubility is how much of the substance goes into solution per volume.

Sequence of Prostaglandin G/H synthase 1 (P23219 whole entry): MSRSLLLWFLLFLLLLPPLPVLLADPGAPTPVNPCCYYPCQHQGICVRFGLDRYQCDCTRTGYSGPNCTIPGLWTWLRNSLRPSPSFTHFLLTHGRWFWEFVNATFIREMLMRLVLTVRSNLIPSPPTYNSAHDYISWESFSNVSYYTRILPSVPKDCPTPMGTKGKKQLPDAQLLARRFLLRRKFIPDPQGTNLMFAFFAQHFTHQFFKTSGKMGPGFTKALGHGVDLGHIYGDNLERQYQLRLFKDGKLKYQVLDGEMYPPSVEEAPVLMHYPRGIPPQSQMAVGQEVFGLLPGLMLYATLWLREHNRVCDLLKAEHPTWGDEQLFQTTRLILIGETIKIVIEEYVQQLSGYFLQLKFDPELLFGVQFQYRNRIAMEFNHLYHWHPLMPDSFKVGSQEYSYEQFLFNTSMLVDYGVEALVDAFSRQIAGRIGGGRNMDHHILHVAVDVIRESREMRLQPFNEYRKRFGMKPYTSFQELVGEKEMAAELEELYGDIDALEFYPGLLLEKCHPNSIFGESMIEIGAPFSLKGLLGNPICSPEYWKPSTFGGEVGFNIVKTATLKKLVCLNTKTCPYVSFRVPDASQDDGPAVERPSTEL

Take `O=C(Nc1ccc(-c2ccc(Cl)c(Cl)c2)cc1)C1=C(O)c2ccccc2S(=O)(=O)N1`: the concentration for half-maximal inhibition (IC50) in series [1] is 0.016 µM; in series [2], 0.42 µM; in series [3] it was more than 100 µM; in [4], 118 µM; in series [5], 263 µM; in [7] it was 0.5 µM. The IC50 is more than 100 µM in [8], more than 100 µM in [9], more than 100 µM in [10] and 5 µM in series [11]. In addition, in series [6], the solubility at 24 h is less than 3 µM.
